Values after ≈ are worked out from the molar mass of the structure shown.
Assays:
[1] = Inhibition of wild-type HIV1 3B reverse transcriptase infected in human MT2 cells assessed as protection against viral infection by MTT assay; type: cell-based; details: Human immunodeficiency virus 1, 3B
Outline: (§1)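 Human MT-2 T cells, run in triplicate. For antiviral activity, cells were infected with the HIV-1 IIIB strain, and EC50 was taken as the dose giving 50% protection of infected cells. For cytotoxicity, CC50 was the concentration that inhibited MT-2 cell growth by 50%.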

[2] = Cytotoxicity against human MT2 cells assessed as reduction in cell growth by MTT assay; type: toxicity, cell-based; outline: as §1
[3] = Aqueous solubility of the compound at pH 6.5 by shake-flask method; type: physicochemical

solubility thermodynamic [3] [µg/mL] | SMILES | EC50 [1] [nM] | CC50 [2] [nM]
 | N#Cc1cc2c(Oc3ccc(F)cc3OCCn3ccc(=O)[nH]c3=O)cc(F)cn2c1 | 0.4 | 
 | Cc1cc2ccc(C#N)cc2c(C)c1Oc1ccccc1OCCn1ccc(=O)[nH]c1=O | 160 | 5000
 | N#Cc1ccc2c(Cl)cc(Oc3ccc(F)cc3OCCn3ccc(=O)[nH]c3=O)cc2c1 | 24 | > 100000
 | N#Cc1ccc2c(Cl)cc(Oc3ccccc3OCCn3ccc(=O)[nH]c3=O)cc2c1 | 14 | 12000
 | Cc1c(Oc2ccccc2OCCn2ccc(=O)[nH]c2=O)cc(C(C)C)c2ccc(C#N)cc12 | 16 | 9000
 | Cc1c(Oc2ccc(F)cc2OCCn2ccc(=O)[nH]c2=O)cc(F)c2ccc(C#N)cc12 | 3 | > 100000
 | Cc1c(Oc2ccc(F)cc2OCCn2ccc(=O)[nH]c2=O)cc(Cl)c2ccc(C#N)cc12 | 3.6 | 82000
 | N#Cc1ccc2ccc(Oc3ccc(F)cc3OCCn3ccc(=O)[nH]c3=O)cc2c1 | 26 | > 100000
 | Cc1cc(Oc2ccc(F)cc2OCCn2ccc(=O)[nH]c2=O)c(F)c2cc(C#N)ccc12 | 58 | 45000
 | Cc1c(Oc2ccccc2OCCn2ccc(=O)[nH]c2=O)c(C)c2cc(C#N)ccc2c1C | 580 | > 100000
 | Cc1c(Oc2ccc(Cl)cc2OCCn2ccc(=O)[nH]c2=O)cc(F)c2ccc(C#N)cc12 | 18 | 6000
20.6 (≈ 46 µM) | Cc1c(Oc2ccccc2OCCn2ccc(=O)[nH]c2=O)cc(Cl)c2ccc(C#N)cc12 | 6.2 | > 100000
 | N#Cc1ccc2c(F)cc(Oc3ccc(F)cc3OCCn3ccc(=O)[nH]c3=O)c(Cl)c2c1 | 7 | 28000
 | Cc1cc(Oc2ccccc2OCCn2ccc(=O)[nH]c2=O)c(Cl)c2cc(C#N)ccc12 | 5 | > 100000
 | N#Cc1ccc2c(F)cc(Oc3ccccc3OCCn3ccc(=O)[nH]c3=O)c(Cl)c2c1 | 5 | > 100000
 | CCc1cc(Oc2ccccc2OCCn2ccc(=O)[nH]c2=O)c(C)c2cc(C#N)ccc12 | 6 | 12000
 | Cc1cc(Oc2ccc(F)cc2OCCn2ccc(=O)[nH]c2=O)c(C)c2cc(C#N)ccc12 | 1.9 | > 100000
 | CCOc1cc(Oc2ccccc2OCCn2ccc(=O)[nH]c2=O)c(C)c2cc(C#N)ccc12 | 10 | > 100000
 | N#Cc1ccc2cc(Oc3ccccc3OCCn3ccc(=O)[nH]c3=O)ccc2c1 | 1300 | 9000
28.2 (≈ 65.4 µM) | Cc1c(Oc2ccccc2OCCn2ccc(=O)[nH]c2=O)cc(F)c2ccc(C#N)cc12 | 7.8 | > 100000
 | COc1cc(Oc2ccccc2OCCn2ccc(=O)[nH]c2=O)c(C)c2cc(C#N)ccc12 | 17 | > 100000
 | Cc1cc(Oc2ccccc2OCCn2ccc(=O)[nH]c2=O)c(C)c2cc(C#N)ccc12 | 3.5 | > 100000
 | Cc1cc(Oc2ccccc2OCCn2ccc(=O)[nH]c2=O)cc2cc(C#N)ccc12 | 4.9 | 6000
 | COCc1cc(Oc2ccccc2OCCn2ccc(=O)[nH]c2=O)c(C)c2cc(C#N)ccc12 | 15 | 16000
 | CCCc1cc(Oc2ccccc2OCCn2ccc(=O)[nH]c2=O)c(C)c2cc(C#N)ccc12 | 21 | 15000
 | N#Cc1ccc2ccc(Oc3ccccc3OCCn3ccc(=O)[nH]c3=O)cc2c1 | 22 | 15000
 | Cc1c(Oc2ccccc2OCCn2ccc(=O)[nH]c2=O)cc(CC2CC2)c2ccc(C#N)cc12 | 18 | 13000
